ChEMBL document CHEMBL1828538, “Synthesis and pharmacological evaluation of indole-based sigma receptor ligands” (Eur J Med Chem, 2011)
Activity calls are given as the source filed them. The rule behind the calls is not given here.

Experiments:
[1] = molecular target: Histamine H1 receptor (Homo sapiens) (UniProt P35367); assay: Displacement of radioligand from histamine H1 receptor assessed as 50% receptor inhibition at 10^-7 M
Summary of the method: (§1)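 Part of a contracted (NovaScreen) panel of 64 radioligand/enzyme assays, with the test compound run at 10⁻⁵ M and 10⁻⁷ M. Each assay was scored by whether radioligand displacement exceeded 50% at each concentration.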

[2] = Displacement of radioligand from sodium channel site 2 assessed as 50% receptor inhibition at 10^-7 M; summary of the method: as §1
[3] = molecular target: T1, Muscarinic acetylcholine receptor M2 (Homo sapiens) (UniProt P08172); assay: Displacement of radioligand from muscarinic M2 receptor assessed as 50% receptor inhibition at 10^-7 M; summary of the method: as §1
T1 sequence (whole entry): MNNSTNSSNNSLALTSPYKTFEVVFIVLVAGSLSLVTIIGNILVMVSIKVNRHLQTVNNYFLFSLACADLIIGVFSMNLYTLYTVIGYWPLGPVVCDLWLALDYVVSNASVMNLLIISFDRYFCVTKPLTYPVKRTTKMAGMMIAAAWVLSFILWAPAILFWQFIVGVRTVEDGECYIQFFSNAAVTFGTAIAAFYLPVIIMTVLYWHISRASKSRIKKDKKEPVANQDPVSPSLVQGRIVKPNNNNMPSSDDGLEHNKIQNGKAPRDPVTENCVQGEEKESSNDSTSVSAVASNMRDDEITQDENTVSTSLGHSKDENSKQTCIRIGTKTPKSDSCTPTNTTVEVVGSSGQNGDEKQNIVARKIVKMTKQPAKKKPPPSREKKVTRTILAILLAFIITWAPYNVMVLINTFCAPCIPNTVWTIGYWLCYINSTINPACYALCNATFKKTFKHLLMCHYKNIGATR

[4] = molecular target: T2, Glycine receptor subunit alpha-1 (Homo sapiens) (UniProt P23415); assay: Displacement of radioligand from strychnine sensitive glycine receptor assessed as 50% receptor inhibition at 10^-7 M; summary of the method: as §1
T2 sequence (whole entry): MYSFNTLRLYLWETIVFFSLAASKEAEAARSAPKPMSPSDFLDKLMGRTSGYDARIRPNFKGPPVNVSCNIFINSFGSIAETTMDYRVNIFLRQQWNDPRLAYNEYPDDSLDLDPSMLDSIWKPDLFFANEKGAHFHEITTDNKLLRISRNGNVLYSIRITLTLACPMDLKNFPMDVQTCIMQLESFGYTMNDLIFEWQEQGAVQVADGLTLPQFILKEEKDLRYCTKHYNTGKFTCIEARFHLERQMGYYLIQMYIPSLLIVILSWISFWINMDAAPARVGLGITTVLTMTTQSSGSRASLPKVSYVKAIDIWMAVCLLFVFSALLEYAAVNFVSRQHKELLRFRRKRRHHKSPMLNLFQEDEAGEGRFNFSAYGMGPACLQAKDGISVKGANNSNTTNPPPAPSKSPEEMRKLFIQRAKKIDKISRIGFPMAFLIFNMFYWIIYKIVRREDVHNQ

[5] = molecular target: Cannabinoid receptor 1 (Homo sapiens) (UniProt P21554); assay: Displacement of radioligand from cannabinoid CB1 receptor assessed as 50% receptor inhibition at 10^-7 M; summary of the method: as §1
Cannabinoid receptor 1 (Homo sapiens), sequence (P21554 whole entry): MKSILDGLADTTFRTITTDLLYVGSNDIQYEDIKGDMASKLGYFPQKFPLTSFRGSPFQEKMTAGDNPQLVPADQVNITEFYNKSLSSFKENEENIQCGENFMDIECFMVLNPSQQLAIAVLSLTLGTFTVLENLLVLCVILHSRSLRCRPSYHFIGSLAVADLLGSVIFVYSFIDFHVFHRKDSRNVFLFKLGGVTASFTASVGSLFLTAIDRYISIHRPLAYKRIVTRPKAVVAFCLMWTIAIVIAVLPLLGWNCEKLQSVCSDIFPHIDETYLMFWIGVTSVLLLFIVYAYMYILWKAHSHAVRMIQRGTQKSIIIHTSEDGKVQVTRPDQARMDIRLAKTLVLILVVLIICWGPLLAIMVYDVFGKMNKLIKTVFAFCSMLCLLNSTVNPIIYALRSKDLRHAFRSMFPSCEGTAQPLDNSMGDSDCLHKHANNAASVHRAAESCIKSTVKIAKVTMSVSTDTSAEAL

[6] = molecular target: Histamine H1 receptor (Homo sapiens) (UniProt P35367); assay: Displacement of radioligand from histamine H1 receptor assessed as 50% receptor inhibition at 10^-5 M; summary of the method: as §1
[7] = molecular target: T3, 5-hydroxytryptamine receptor 1A (Homo sapiens, UniProt P08908); assay: Displacement of [3H]8-OH-DPAT from human 5HT1A receptor expressed in HEK cells; format: cell-based, HEK293
T3 sequence (P08908 whole entry): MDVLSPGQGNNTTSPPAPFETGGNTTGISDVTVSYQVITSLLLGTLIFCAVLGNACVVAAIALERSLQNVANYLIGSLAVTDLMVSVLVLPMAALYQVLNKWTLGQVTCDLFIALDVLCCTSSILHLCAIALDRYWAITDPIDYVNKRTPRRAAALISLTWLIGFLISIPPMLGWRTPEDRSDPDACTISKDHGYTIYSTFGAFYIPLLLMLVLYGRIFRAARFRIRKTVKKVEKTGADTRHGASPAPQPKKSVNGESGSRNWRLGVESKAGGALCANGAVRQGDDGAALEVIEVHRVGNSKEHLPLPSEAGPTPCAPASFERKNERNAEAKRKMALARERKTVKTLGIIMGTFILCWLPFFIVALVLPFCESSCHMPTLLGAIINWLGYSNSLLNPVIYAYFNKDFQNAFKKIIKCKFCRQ
Summary of the method: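 Assay used HEK-h5-HT1A cells with 0.5 nM [3H]8-OH-DPAT, and nonspecific binding defined by 1 μM dihydroergotamine. Ki came from standard competition conditions, as mean ± SEM of replicate assays.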

[8] = Displacement of radioligand from muscarinic receptor assessed as 50% receptor inhibition at 10^-5 M; summary of the method: as §1
[9] = molecular target: Mu-type opioid receptor (Homo sapiens) (UniProt P35372); assay: Displacement of radioligand from opioid mu receptor assessed as 50% receptor inhibition at 10^-7 M; summary of the method: as §1
Mu-type opioid receptor (Homo sapiens), sequence (P35372 whole entry): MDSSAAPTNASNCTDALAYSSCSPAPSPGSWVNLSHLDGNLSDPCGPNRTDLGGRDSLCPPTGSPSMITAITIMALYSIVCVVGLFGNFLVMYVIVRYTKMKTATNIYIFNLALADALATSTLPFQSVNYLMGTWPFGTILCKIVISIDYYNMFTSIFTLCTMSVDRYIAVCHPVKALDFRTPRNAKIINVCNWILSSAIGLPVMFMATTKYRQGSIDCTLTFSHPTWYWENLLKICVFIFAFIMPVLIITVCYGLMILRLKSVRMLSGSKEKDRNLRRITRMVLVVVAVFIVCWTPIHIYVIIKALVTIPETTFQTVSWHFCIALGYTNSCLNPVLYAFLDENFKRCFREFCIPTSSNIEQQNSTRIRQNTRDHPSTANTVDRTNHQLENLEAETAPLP

[10] = Displacement of radioligand from BZT-sensitive L-type calcium channel assessed as 50% receptor inhibition at 10^-5 M; summary of the method: as §1
[11] = molecular target: T4, Muscarinic acetylcholine receptor M1 (Homo sapiens) (UniProt P11229); assay: Displacement of radioligand from muscarinic M1 receptor assessed as 50% receptor inhibition at 10^-7 M; summary of the method: as §1
T4 sequence (whole entry): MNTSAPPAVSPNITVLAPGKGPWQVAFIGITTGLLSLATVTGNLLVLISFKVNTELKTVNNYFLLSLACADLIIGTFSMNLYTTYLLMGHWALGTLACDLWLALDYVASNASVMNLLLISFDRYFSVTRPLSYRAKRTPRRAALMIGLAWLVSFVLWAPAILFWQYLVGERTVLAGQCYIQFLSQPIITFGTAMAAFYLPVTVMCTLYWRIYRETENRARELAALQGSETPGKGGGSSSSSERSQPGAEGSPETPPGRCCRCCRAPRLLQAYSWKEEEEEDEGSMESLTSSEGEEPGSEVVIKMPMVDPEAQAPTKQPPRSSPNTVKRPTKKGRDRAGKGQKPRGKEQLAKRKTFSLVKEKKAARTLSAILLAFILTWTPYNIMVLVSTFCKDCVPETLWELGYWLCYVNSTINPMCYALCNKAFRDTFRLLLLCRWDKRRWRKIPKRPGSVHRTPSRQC

[12] = molecular target: T4, Muscarinic acetylcholine receptor M1 (Homo sapiens); assay: Displacement of radioligand from muscarinic M1 receptor assessed as 50% receptor inhibition at 10^-5 M; summary of the method: as §1
[13] = Displacement of radioligand from sodium channel site 2 assessed as 50% receptor inhibition at 10^-5 M; summary of the method: as §1
[14] = molecular target: Cannabinoid receptor 2 (Homo sapiens) (UniProt P34972); assay: Displacement of radioligand from cannabinoid CB2 receptor assessed as 50% receptor inhibition at 10^-7 M; summary of the method: as §1
Cannabinoid receptor 2 (Homo sapiens), sequence (P34972 whole entry): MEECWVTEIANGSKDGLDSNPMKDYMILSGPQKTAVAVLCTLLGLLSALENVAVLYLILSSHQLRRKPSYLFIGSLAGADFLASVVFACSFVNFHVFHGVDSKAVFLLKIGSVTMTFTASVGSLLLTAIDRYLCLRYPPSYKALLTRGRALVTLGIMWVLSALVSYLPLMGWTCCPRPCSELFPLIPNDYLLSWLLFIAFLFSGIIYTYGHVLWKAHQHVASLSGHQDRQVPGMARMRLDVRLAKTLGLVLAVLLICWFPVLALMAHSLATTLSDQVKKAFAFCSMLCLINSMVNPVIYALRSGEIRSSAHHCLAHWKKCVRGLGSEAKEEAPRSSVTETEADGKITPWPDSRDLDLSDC

[15] = molecular target: D(2) dopamine receptor (Homo sapiens, UniProt P14416); assay: Displacement of [3H]YM-09151-2 from human D2 receptor expressed in CHO cells; format: cell-based
D(2) dopamine receptor, sequence (P14416 whole entry): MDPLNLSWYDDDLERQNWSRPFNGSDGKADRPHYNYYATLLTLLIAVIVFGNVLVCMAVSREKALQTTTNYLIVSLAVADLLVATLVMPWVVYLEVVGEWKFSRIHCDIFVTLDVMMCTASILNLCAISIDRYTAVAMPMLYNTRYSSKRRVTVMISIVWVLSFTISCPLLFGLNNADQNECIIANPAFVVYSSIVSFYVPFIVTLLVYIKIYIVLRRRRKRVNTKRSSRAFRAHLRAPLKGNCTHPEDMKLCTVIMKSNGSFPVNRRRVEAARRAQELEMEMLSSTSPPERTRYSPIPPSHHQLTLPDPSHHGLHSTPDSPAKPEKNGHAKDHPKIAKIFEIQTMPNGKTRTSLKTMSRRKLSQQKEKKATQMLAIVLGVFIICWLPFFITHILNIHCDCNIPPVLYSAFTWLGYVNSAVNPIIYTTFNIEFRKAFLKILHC
Summary of the method: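 CHOp-D2 or CHOp-D3 cells were labelled with 0.2–0.5 nM [3H]YM-09151-2, and nonspecific binding was set with 1 μM chlorpromazine. Ki was from standard competition conditions, as mean ± SEM of replicate assays.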

[16] = molecular target: Cannabinoid receptor 1 (Homo sapiens) (UniProt P21554); assay: Displacement of radioligand from cannabinoid CB1 receptor assessed as 50% receptor inhibition at 10^-5 M; summary of the method: as §1
[17] = molecular target: Mu-type opioid receptor (Homo sapiens) (UniProt P35372); assay: Displacement of radioligand from opioid mu receptor assessed as 50% receptor inhibition at 10^-5 M; summary of the method: as §1

Histamine H1 receptor (Homo sapiens), sequence (P35367 whole entry): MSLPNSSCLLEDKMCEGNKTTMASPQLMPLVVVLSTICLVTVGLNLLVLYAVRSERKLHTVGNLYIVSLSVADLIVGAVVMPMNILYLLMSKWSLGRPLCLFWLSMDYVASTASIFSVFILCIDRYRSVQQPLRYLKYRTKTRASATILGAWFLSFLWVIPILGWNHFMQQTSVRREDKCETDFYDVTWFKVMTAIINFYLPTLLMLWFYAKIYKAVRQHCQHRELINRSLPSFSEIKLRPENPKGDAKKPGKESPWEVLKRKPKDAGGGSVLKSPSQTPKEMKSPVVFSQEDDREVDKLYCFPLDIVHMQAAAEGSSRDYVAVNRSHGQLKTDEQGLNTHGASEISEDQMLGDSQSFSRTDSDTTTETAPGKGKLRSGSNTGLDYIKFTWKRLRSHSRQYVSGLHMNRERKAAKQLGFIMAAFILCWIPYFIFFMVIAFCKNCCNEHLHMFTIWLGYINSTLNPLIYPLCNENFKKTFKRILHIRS

COc1cc2c(cc1OC)CN(CCCCn1cc(-c3ccc(F)cc3)c3ccccc31)CC2
inhibition [1]: inactive | inhibition [2]: inactive | inhibition [3]: inactive | inhibition [4]: Active | inhibition [5]: inactive | inhibition [6]: Active | Ki [7]: 1510 nM | inhibition [8]: Active | inhibition [9]: inactive | inhibition [10]: Active | inhibition [11]: inactive | inhibition [12]: Active | inhibition [13]: Active | inhibition [14]: inactive | Ki [15]: 870 nM | inhibition [16]: Active | inhibition [17]: Active
